Assay results reported in ChEMBL document CHEMBL5360562 (Eur J Med Chem, 2023).

What was measured:
Acinetobacter baumannii [1] = experiment: Potentiation of Clarithromycin antibacterial activity against Acinetobacter baumannii AB5075 assessed as clarithromycin MIC at 30 uM incubated for 16 hrs by broth microdilution method; type: functional
Acinetobacter baumannii [2] = experiment: Potentiation of Clarithromycin antibacterial activity against Acinetobacter baumannii AB5075 assessed as clarithromycin MIC at 7.5 uM incubated for 16 hrs by broth microdilution method; type: functional
Acinetobacter baumannii [3] = experiment: Potentiation of Clarithromycin antibacterial activity against Acinetobacter baumannii AB5075 assessed as fold reduction in clarithromycin MIC at 30 uM incubated for 16 hrs by broth microdilution method; type: functional
Outline: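 Checkerboard-style potentiation by broth microdilution. 6 h day cultures in CAMHB diluted to 5×10^5 CFU/mL. Adjuvant added from 10 mM DMSO stock at fixed concentration throughout. […] Controls: antibiotic alone, adjuvant alone, media only. Incubated stationary at 37 °C for 16 h. MIC is lowest concentration with no visible growth; fold reduction taken against the antibiotic-alone lane.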

Acinetobacter baumannii [4] = experiment: Potentiation of Clarithromycin antibacterial activity against Acinetobacter baumannii AB5075 assessed as reduction in clarithromycin MIC at 20 uM incubated for 16 hrs by broth microdilution method; type: functional
Acinetobacter baumannii [5] = experiment: Potentiation of Clarithromycin antibacterial activity against Acinetobacter baumannii AB5075 assessed as clarithromycin MIC at 10 uM incubated for 16 hrs by broth microdilution method; type: functional
[6] = Antiproliferative against human HepG2 cells assessed as reduction in cell viability incubated for 24 hrs by XTT assay; type: toxicity, cell-based
[7] = Therapeutic index, ratio of IC50 for antiproliferative against human HepG2 cells assessed as reduction in cell viability to MIC for potentiation of Clarithromycin antibacterial activity against Acinetobacter baumannii […] assessed as clarithromycin MIC; type: toxicity, cell-based; details: read-out: TI
Acinetobacter baumannii [8] = experiment: Potentiation of Clarithromycin antibacterial activity against Acinetobacter baumannii AB967 assessed as clarithromycin MIC at 10 uM incubated for 16 hrs by broth microdilution method; type: functional
Acinetobacter baumannii [9] = experiment: Potentiation of Clarithromycin antibacterial activity against Acinetobacter baumannii AB3785 assessed as clarithromycin MIC at 10 uM incubated for 16 hrs by broth microdilution method; type: functional
Acinetobacter baumannii [10] = experiment: Potentiation of Clarithromycin antibacterial activity against Acinetobacter baumannii AB4498 assessed as clarithromycin MIC at 10 uM incubated for 16 hrs by broth microdilution method; type: functional
Acinetobacter baumannii [11] = experiment: Potentiation of Azithromycin antibacterial activity against Acinetobacter baumannii AB5075 assessed as azithromycin MIC at 7.5 uM incubated for 16 hrs by broth microdilution method; type: functional
Acinetobacter baumannii [12] = experiment: Potentiation of Azithromycin antibacterial activity against Acinetobacter baumannii AB5075 assessed as azithromycin MIC at 2.5 uM incubated for 16 hrs by broth microdilution method; type: functional
Acinetobacter baumannii [13] = experiment: Potentiation of erythromycin antibacterial activity against Acinetobacter baumannii AB5075 assessed as erythromycin MIC at 30 uM incubated for 16 hrs by broth microdilution method; type: functional
Acinetobacter baumannii [14] = experiment: Potentiation of erythromycin antibacterial activity against Acinetobacter baumannii AB5075 assessed as erythromycin MIC at 7.5 uM incubated for 16 hrs by broth microdilution method; type: functional
Acinetobacter baumannii [15] = experiment: Potentiation of rifampicin antibacterial activity against Acinetobacter baumannii AB5075 assessed as fold reduction in rifampicin MIC at 10 uM incubated for 16 hrs by broth microdilution method; type: functional
Pseudomonas aeruginosa = experiment: Antibacterial activity against Pseudomonas aeruginosa PAO1 assessed as inhibition of bacterial growth incubated for 16 hrs by broth microdilution method; type: functional
Outline: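 Standalone MIC by broth microdilution. 6 h day cultures in cation-adjusted Mueller-Hinton broth (CAMHB) diluted to 5×10^5 CFU/mL. Compound added from 10 mM DMSO stock to 200 μM (highest concentration), then twofold serial dilution. Incubated stationary at 37 °C for 16 h. OD600 read; MIC is lowest concentration with <10% growth versus positive control.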

Escherichia coli = experiment: Potentiation of Clarithromycin antibacterial activity against Escherichia coli ATCC 25922 assessed as clarithromycin MIC at 3.75 uM incubated for 16 hrs by broth microdilution method; type: functional

With `Cl.Cl.Nc1nc(-c2ccc(NC(=O)Nc3cccc(-c4c[nH]c(N)n4)c3F)cc2F)c[nH]1` the MIC (Acinetobacter baumannii [1]) was no more than 0.062 µg/mL, the MIC (Acinetobacter baumannii [2]) was no more than 0.062 µg/mL and the “fold change (FC)” value (Acinetobacter baumannii [3]) was “>=512”. The “fold change (FC)” value (Acinetobacter baumannii [4]) was “>=512”, the MIC (Acinetobacter baumannii [4]; Acinetobacter baumannii, AB5075) was no more than 0.062 µg/mL and the MIC (Acinetobacter baumannii [5]) was no more than 0.062 µg/mL. The IC50 at 24 h [6] was 208 µg/mL, the selectivity ratio [7] was 287 and the MIC (Acinetobacter baumannii [8]) was no more than 0.062 µg/mL. It also gave an MIC (Acinetobacter baumannii [9]) of no more than 0.062 µg/mL, an MIC (Acinetobacter baumannii [10]) of no more than 0.062 µg/mL and an MIC (Acinetobacter baumannii [11]) of 0.5 µg/mL. It also gave an MIC (Acinetobacter baumannii [12]) of 32 µg/mL, an MIC (Acinetobacter baumannii [13]) of no more than 0.062 µg/mL and an MIC (Acinetobacter baumannii [14]) of 0.25 µg/mL. For the same compound, the “fold change (FC)” value (Acinetobacter baumannii [15]) was 32, the MIC (Pseudomonas aeruginosa) was 256 µM and the MIC (Escherichia coli) was 0.125 µg/mL.
